# Screening results deposited in PubChem BioAssay by several laboratories.
# A selection: hits, their analogues and other compounds. The true share with any hit is near 8.9%.
# Dynein cargo inh: dynein cargo transport inhibition; 3617.4 mouse cells, GR-EGFP nuclear translocation imaging; test concentration mostly 20 µM; stimulated with dexamethasone, 1 µM; hits give low values; z-score, hits read low; actives 0.47% (n = 220,000);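 active means plate z-score of nuclear minus cytoplasmic receptor signal below a set negative limit, without overly bright fluorescence or cell loss, cut at about -3.5 in these data, passing the limit was not always enough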;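 further: z-score of nuclear minus cytoplasmic ring GR-EGFP intensity difference per well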
#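 Buffer or medium – tet-free medium with charcoal-stripped serum · Signal – automated 10x imaging of fixed Hoechst-stained cells · Also added – dexamethasone agonist, 1.0 µM final, for 30 min · Incubation – induction 48 h, compound 1 h, agonist 30 min · Read-out – GR-EGFP nuclear translocation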
# bCat nuc transl: modulators of beta-catenin nuclear translocation. nuclear translocation activity, % at 5 µM. AID 1665. actives 0.3% (n = 190,000). HeLa beta-catenin nuclear translocation, immunofluorescence imaging;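 active means nuclear translocation activity above 50% at 5 µM, with a well cell count of 50 or more; inconclusive means wells under 50 cells across six images, flagged as toxic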;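 further: per-cell ratio of nuclear to cytoplasmic median beta-catenin stain intensity; plate controls were DMSO negative control for no effect and GSK-3 inhibitor IX positive control for full effect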
#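 Test system: HeLa cells, endogenous beta-catenin; Compound: single 5 µM dose plus 0.02–20 µM confirmation series; Times: compound exposure 24 h at 37°C; Signal: fluorescence imaging of beta-catenin antibody stain plus DAPI; Read-out: % activation, nuclear-to-cytoplasmic median beta-catenin signal ratio per cell.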
# HSV augment: increases HSV replication in cells | actives 0.005% (n = 220,000) | HSV replication augmentation in cells, fold increase | maximum fold increase; in the data active means maximum fold increase above about 1.5; inconclusive means no clear call, values can overlap the other calls; tested in PC3 cells
# MT stabilizer: microtubule stabilizers in HeLa cells; actives 0.83% (n = 200,000); % tubulin-high responders, % at 10 µM; AID 2205; HeLa tubulin immunostaining HCS, 24 h; share of cells brighter than vehicle mean+2SD;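 active means plate Z-score above 3 for both tubulin-high and condensed-nucleus cell shares, with cell loss under 80%, at 10 µM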;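 further: anti alpha tubulin signal scored within the nucleus-defined area of each cell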
# L major viab: inhibitors of Leishmania major promastigote growth | Leishmania major promastigotes, resazurin fluorescence viability | inhibition, % at 10 µM | AID 1063 | actives 9% (n = 200,000); in the data active means inhibition above about 50%;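 further: promastigotes grown with compound for 44 hours at 28 °C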
# The depositor's hits bear a star; i = inactive; ? = inconclusive; nt = not tested or not shown.
SMILES,Dynein cargo inh,bCat nuc transl,HSV augment,MT stabilizer,L major viab
O=C(c1cccc(C(F)(F)F)c1)C1CCCN(Cc2ccccc2O)C1 (centres undefined),-0.67,0,i,3,84*
CCCOc1ccccc1C1SCC(=O)Nc2c1c(=O)[nH]n2C(C)CCC (centres undefined),0.66,-3,i,4,3
O=P(Nc1c(Cl)cccc1Cl)(c1ccccc1)c1nc2c(s1)CCCC2 (centres undefined),-0.59,-1,i,2,-2
Cc1ccc(-c2nc(N3CCOCC3)s[n+]2-c2ccccc2)cc1,-0.87,-2,i,2,20
Cc1ccccc1CN1CCN(Cc2ccccc2)CC1,-1.6,2,i,2,3
Cn1nc(N)c2c1N=P(N1CCOCC1)(N1CCOCC1)N=C2c1ccccc1,-0.84,-2,i,2,0
CCOc1ccc(N2C(=O)NC(=O)/C(=C\c3ccc(N4CCOCC4)cc3C)C2=O)cc1,-0.23,1,i,1,-5
COc1cc(CNCCc2ccc3c(c2)OCO3)cc(OC)c1OC,-0.58,-2,i,3,-1
O=C(c1cc(F)ccc1F)C1CCCN(CCCc2ccccc2)C1 (centres undefined),0.024,2,i,2,82*
CCn1cc(CN2CCCC(C(=O)c3cccc(OC)c3)C2)c(C)n1 (centres undefined),0.015,0,i,1,78*
Cc1cccc(N2CCN(CCc3ccccc3)CC2)c1C,0.3,2,nt,1,5
O=C1C2CCN(CC2)C1Cc1ccc(OCc2ccccc2)cc1 (centres undefined),-0.073,-6,i,4,100*
Cc1nn(Cc2ccccc2)c(C)c1C=C1C(=O)NC(=O)NC1=O,-0.6,nt,i,2,58*
CCOc1ccc(N2C(=O)NC(=O)/C(=C\c3cc(OC)c(OC)cc3[N+](=O)[O-])C2=O)cc1,-0.28,0,i,3,56*
CN(C)c1ccc(NC(=O)CN2C(=O)CN=C(c3ccccc3)c3cc(Cl)ccc32)cc1,3,nt,i,2,34
Cn1cccc1CNCCc1ccccc1,-0.45,-2,i,2,-5
Nc1c(C(=O)OC2CCCCC2)c2nc3ccccc3nc2n1CC1CCCO1 (centres undefined),-0.21,-4,nt,2,81*
CCN(c1ccc(C(O)(C(=O)OC)C(F)(F)F)cc1)S(=O)(=O)c1ccccc1 (centres undefined),1.8,-1,i,2,99*
CCCCn1c(O)c(C(CC)=NCc2cc(OC)cc(OC)c2)c(=O)[nH]c1=O,-0.75,-2,i,4,100*
COc1ccc2cc(C(=O)C3CCCN(C4CCOCC4)C3)ccc2c1 (centres undefined),-0.2,-1,i,3,99*
COc1ccc2c(c1)c(C(=O)CN1CCN(C)CC1)c(C)n2Cc1ccccc1,0.074,0,i,5,34
CCCCCc1cc(O)c2c3c(c(=O)oc2c1)CN(C)CC3,0.23,1,i,2,99*
CSc1nc(N2CCN(C)CC2)c2ccccc2n1,1.3,-4,i,5,3
COC(=O)c1ccc(N=C(c2ccccc2)c2c(O)n(C)c(=O)n(C)c2=O)cc1,-0.28,0,i,nt,nt
Cc1ncc(CN2CCCC(C(=O)c3cccc(Cl)c3)C2)s1 (centres undefined),-0.59,-3,i,2,85*
SMILES,Dynein cargo inh,bCat nuc transl,HSV augment,MT stabilizer,L major viab
CC(=O)OC1N=C(c2ccccc2)c2cc(Br)ccc2N(C)C1=O (centres undefined),-0.59,-2,nt,1,-4
Cc1ccc(Cn2nnnc2CN2CCC(n3nnc4cc(C(F)(F)F)ccc43)CC2)cc1,-0.54,-3,i,2,53*
COC(=O)Nc1ccc(N=C(N)N[N+](=O)[O-])cc1,-0.97,0,i,2,-5
Brc1ccc2c(c1)C(OC1CN3CCC1CC3)c1ccccc1CS2 (centres undefined),3.8,5,i,4,100*
O=c1c2ccccc2nc(-c2ccc(-c3ccccc3)cc2)n1-c1ccncc1,1,-2,i,5,73*
COc1ccc(CC2C(=O)NC(=O)NC2=O)c(OC)c1,0.12,nt,i,3,-1
CCOc1ccccc1-n1c(O)c(C=Nc2ccc(N(CC)CC)cc2)c(=O)[nH]c1=O,0.66,-5,i,22*,8
Oc1c(Br)cc(Br)cc1Oc1ccc(Br)cc1Br,-0.3,nt,i,4,-6
COc1ccc(C(=O)C2CCCN(Cc3ccon3)C2)cc1OC (centres undefined),-0.069,0,i,2,12
CC(=O)NNC(=O)CN1C(=O)CN=C(c2ccccc2)c2cc(Br)ccc21,2,-1,i,5,13
O=C1/C(=C\c2cc3c(cc2Br)OCO3)N2CCC1CC2,-0.8,4,i,1,63*
CC(C)n1c(O)c(C=NCc2ccccc2)c(=O)[nH]c1=S,-0.43,-4,i,nt,nt
CN1CCC(N(C)c2nc(-c3ccccc3)nc3ccccc23)CC1,3.5,1,i,3,101*
Cc1ccc(OP(N)(=O)Oc2ccc(C)cc2)cc1,0.76,1,i,2,0
COC(=O)CNC(=O)c1cn(CCC#N)nc1-c1ccc(F)cc1,-0.83,-2,i,1,-5
CC(C)CCn1c(N)c(C(=O)OCC2CCCO2)c2nc3ccccc3nc21 (centres undefined),-0.63,-5,i,2,54*
CCCC(=O)NC(Oc1ccccc1Cl)C(Cl)(Cl)Cl (centres undefined),1.5,0,i,2,-2
Cc1ccc(CN2CCCC(C(=O)c3cccc(C(F)(F)F)c3)C2)o1 (centres undefined),-0.93,-3,i,1,47
O=Cc1cn(CCCOc2ccccc2)c2ccccc12,-0.54,-1,i,3,66*
CN1CCN(CC(=O)Nc2ccc(Cl)cc2C(=O)c2ccccc2)CC1,-0.34,0,i,4,-2
CCOC(=O)c1[nH]ncc1CN1CCCC(C(=O)c2cccc(Cl)c2)C1 (centres undefined),-0.17,2,i,nt,nt
CN(C)CCn1cnc2ccccc21,0.012,0,i,nt,nt
CCCCCCCSc1cc(OC)c(CCNC)cc1OC,0.65,1,i,46,100*
COc1ccc(C(=O)C2CCCN(Cc3cnc(C)s3)C2)cc1OC (centres undefined),-0.28,0,i,3,81*
Cc1cccn2c(=O)c3cc(C(=O)N4CCC5(CC4)OCCO5)n(C)c3nc12,-0.28,41,nt,34*,-2
